Experimental findings from ChEMBL document CHEMBL4316617, “Inhibition of the FAD containing ER oxidoreductin 1 (Ero1) protein by EN-460 as a strategy for treatment of multiple myeloma” (Bioorg Med Chem, 2019) are described below.

The structures appear in SMILES notation. The source made the active and inactive calls. The rule behind the calls is not given here.

Series [1] has as its system U-266. Put plainly: Cytotoxicity against human U266 cells assessed as reduction in cell viability measured after 72 hrs by MTT assay. In kind it is functional, cell-based. The note with it: U-266, 72 h. The gist of the method: (§1)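 MM cell lines exposed to compound for 72 h. MTT (50 μl of 2 mg/ml) added for 4 h, formazan dissolved in DMSO, absorbance read at 570 nm. IC50 calculated; mean ± SD of 3 independent experiments.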
(Tetrazolium dyes change colour on reduction, which living cells bring about.)

Series [2] has as its system MM1.S. Put plainly: Cytotoxicity against human MM1S cells assessed as reduction in cell viability measured after 72 hrs by MTT assay. In kind it is functional, cell-based. The gist of the method:
as §1

For series [3], the target named is Protein disulfide-isomerase (Homo sapiens) (UniProt P07237). Put plainly: Binding affinity to recombinant human His-tagged PDI (18 to 479 residues) expressed in Escherichia coli assessed as melting temperature at 20 uM by SYPRO orange protein gel staining based differential scanning fluorimetry (reference value: 58.86 +/- 0.12 degreeC). In general terms: Differential scanning fluorimetry follows unfolding on heating by fluorescence.

The subject of series [4] is T1, ERO1-like protein alpha (Homo sapiens), Q96HE7 [C104A,C131A,C166A].
T1 sequence (whole entry): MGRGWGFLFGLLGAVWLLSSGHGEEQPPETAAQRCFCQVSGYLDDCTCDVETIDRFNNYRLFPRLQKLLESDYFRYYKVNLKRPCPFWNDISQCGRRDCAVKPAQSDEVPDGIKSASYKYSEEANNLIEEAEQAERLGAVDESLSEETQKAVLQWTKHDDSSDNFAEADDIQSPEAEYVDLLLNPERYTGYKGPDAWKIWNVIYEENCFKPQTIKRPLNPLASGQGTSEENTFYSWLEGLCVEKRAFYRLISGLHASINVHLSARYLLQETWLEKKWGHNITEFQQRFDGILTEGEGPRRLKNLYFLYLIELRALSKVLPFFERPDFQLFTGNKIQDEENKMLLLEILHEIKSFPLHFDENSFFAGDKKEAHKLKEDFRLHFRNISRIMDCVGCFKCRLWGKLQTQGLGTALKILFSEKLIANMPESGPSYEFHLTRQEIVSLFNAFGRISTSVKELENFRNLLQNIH
Put plainly: Binding affinity to recombinant human Ero1Lalpha C104A/C131A/C166A triple mutant (22 to 468 residues) expressed in Escherichia coli BL21(DE3)-RIL assessed as melting temperature at 20 uM by SYPRO orange protein gel staining based differential scanning fluorimetry (reference value: 53.15 +/- 0.15 degreeC).

Series [5] can be described thus: Solubility of the compound at >200 uM. In kind it is physicochemical.
In series [6] the test system is T1, ERO1-like protein alpha (Homo sapiens), Q96HE7 [C104A,C131A,C166A]. Put plainly: (§2) Inhibition of recombinant human Ero1Lalpha C104A/C131A/C166A triple mutant (22 to 468 residues) expressed in Escherichia coli BL21(DE3)-RIL measured after 30 mins by Amplex red dye based fluorescence assay.
Series [7] addresses T2, ERO1-like protein alpha (Homo sapiens, UniProt Q96HE7, C104A/C131A/C166A). The series is described as §2.
Series [8] deals with T3, Amine oxidase [flavin-containing] A (Homo sapiens, UniProt P21397).
T3 sequence (P21397 whole entry): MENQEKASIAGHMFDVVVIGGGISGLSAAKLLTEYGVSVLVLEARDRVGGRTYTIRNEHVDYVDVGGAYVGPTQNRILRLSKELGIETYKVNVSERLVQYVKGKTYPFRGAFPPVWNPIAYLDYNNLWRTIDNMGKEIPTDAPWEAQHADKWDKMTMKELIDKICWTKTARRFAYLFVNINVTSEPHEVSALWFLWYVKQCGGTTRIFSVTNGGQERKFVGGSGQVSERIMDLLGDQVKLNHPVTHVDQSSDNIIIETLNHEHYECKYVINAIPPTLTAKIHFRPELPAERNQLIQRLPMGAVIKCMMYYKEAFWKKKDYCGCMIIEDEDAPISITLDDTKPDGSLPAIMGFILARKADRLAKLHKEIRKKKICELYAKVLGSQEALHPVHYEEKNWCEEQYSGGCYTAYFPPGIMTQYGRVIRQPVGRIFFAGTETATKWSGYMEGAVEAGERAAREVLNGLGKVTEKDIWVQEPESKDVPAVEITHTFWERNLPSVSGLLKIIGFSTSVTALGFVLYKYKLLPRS
Put plainly: Inhibition of MAOA (unknown origin) using kynuramine as substrate. The gist of the method:
(§3)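 Purchased MAO-A or MAO-B activity measured as kynuramine metabolism, with fluorescence read at Ex 310/Em 380 nm. IC50 fitted, N = 2.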

Series [9] has as its system U-266. Kind of series: Induction of endoplasmic reticulum stress in human U266 cells assessed as increase in eIF2alpha phosphorylation measured after 2 to 8 hrs by Western blot analysis. In kind it is functional, cell-based. The gist of the method:
(§4)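 U266 cells treated with compound or DMSO for 2, 4 and 8 h. Lysates resolved on 8–10% SDS-PAGE and transferred to PVDF. Blocked in 5% milk/TBST, probed overnight at 4 °C for p-eIF2α, ATF4 and ATF6 (this antibody detects full-length ATF6 only), with β-actin as loading control. Chemiluminescent detection; n = 3.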
For orientation: A western blot detects proteins with antibodies after separation by electrophoresis.

The test system of series [10] is T1, ERO1-like protein alpha (Homo sapiens), Q96HE7 [C104A,C131A,C166A]. Put plainly: Competitive inhibition of recombinant human Ero1Lalpha C104A/C131A/C166A triple mutant (22 to 468 residues) expressed in Escherichia coli BL21(DE3)-RIL using varying levels of human PDI as substrate by Lineweaver-burk plot analysis.
In series [11] the target is T4, Amine oxidase [flavin-containing] B (Homo sapiens, UniProt P27338).
T4 sequence (P27338 whole entry): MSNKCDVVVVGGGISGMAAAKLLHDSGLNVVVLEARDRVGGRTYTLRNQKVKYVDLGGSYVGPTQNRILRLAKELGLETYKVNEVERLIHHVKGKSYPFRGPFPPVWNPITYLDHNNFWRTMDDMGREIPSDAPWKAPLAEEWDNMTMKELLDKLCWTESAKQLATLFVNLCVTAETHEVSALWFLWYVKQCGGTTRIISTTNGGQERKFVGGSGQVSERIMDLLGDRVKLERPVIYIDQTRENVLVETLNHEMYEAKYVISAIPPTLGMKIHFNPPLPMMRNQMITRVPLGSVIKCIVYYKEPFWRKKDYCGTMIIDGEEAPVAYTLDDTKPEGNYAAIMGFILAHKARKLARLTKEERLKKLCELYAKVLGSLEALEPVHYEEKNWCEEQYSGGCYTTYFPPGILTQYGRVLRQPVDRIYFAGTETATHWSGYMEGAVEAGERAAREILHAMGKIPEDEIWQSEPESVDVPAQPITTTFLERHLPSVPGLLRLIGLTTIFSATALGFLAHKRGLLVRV
Kind of series: Inhibition of MAOB (unknown origin) using kynuramine as substrate. The gist of the method: as §3

Series [12] has as its system U-266. Kind of series: Induction of endoplasmic reticulum stress in human U266 cells assessed as increase in ATF4 level measured after 2 to 8 hrs by Western blot analysis. In kind it is functional, cell-based. The gist of the method:
as §4

For series [13], the target named is Lysine-specific histone demethylase 1A (Homo sapiens, UniProt O60341). Put plainly: Inhibition of recombinant human LSD1 using ARTK(diMethyl)QTARKSTGGKAPRKQLAPRKQLA as substrate measured after 30 mins by ADHP/horseradish peroxidase coupled fluorescence assay. The gist of the method: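 LSD-1 activity measured with a commercial kit following the manufacturer's instructions. IC50 fitted, N = 2.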

For series [14], the system named is U-266. Kind of series: Induction of endoplasmic reticulum stress in human U266 cells assessed as reduction in full length ATF6 measured after 2 to 8 hrs by Western blot analysis. In kind it is functional, cell-based. The procedure, abridged:
as §4

Series [15] addresses T2, ERO1-like protein alpha. Put plainly: Inhibition of recombinant human Ero1Lalpha C104A/C131A/C166A triple mutant (22 to 468 residues) expressed in Escherichia coli BL21(DE3)-RIL using human PDI as substrate measured after 30 mins by Amplex red dye based fluorescence assay.
The subject of series [16] is PBMC. Kind of series: Cytotoxicity against PBMC (unknown origin) assessed as cell death. In kind it is cell-based.
In series [17] the test system is U-266. Kind of series: Induction of apoptosis in human U266 cells at 12.5 to 50 uM measured after 18 hrs by Annexin V-FITC/propidium iodide staining based flow cytometry. In kind it is functional, cell-based. The gist of the method:
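U266 cells treated with compound or DMSO vehicle for 18 h, washed in ice-cold PBS, then stained with Annexin V-FITC/PI in binding buffer for 15 min at 37 °C in the dark. At least 10,000 cells analysed by flow cytometry. Mean ± SD, n = 3 independent experiments.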

Series [18] can be described thus: Solubility of the compound in pH 7.4 phosphate buffered saline. Type of series: physicochemical. The conditions noted are these: buffer.

Sequence of Protein disulfide-isomerase (Homo sapiens) (P07237 18-508 limits assumed): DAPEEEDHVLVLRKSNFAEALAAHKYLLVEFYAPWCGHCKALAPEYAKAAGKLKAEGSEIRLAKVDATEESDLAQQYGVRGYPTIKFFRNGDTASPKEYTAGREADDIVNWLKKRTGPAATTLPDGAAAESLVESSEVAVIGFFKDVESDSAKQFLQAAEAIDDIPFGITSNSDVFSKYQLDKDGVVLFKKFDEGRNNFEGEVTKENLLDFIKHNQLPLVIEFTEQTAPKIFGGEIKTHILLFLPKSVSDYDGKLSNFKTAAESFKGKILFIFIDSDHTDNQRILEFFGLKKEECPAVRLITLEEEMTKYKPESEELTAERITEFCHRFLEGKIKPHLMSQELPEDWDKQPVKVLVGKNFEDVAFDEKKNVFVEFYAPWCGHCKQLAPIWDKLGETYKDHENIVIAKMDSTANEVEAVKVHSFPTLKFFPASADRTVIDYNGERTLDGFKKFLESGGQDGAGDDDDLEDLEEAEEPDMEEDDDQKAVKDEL

Turning to `[N-]=[N+]=Nc1cccc(-c2ccc(/C=C3/C(=O)N(c4ccc(Cl)c(C(=O)O)c4)N=C3C(F)(F)F)o2)c1`, the IC50 in [1] came out at 14.7 µM; in [2], 18.8 µM; in [7] it was 12.2 µM. Moreover, the Tm in series [3] was determined as 57.7 °C; in series [4] it was 59.8 °C. Further, the solubility result in series [5] was “Insoluble”. The inhibition result in series [6] is “Dose-dependent effect”.

Regarding `O=C(O)c1cc(N2N=C(C(F)(F)F)/C(=C/c3ccc(-c4ccccc4)o3)C2=O)ccc1Cl`, the IC50 came out at 7.91 µM in [8]; 10.1 µM in series [1]; 14.7 µM in series [2]; 30.6 µM in [11]; 4.16 µM in [13]; 22.1 µM in [15]. In addition, the IC50 in series [7] is 12.7 µM. For the same compound, the result in [9], in [12], in series [14] and in series [17] was Active. Further, the inhibition entry in series [10] is “Active”. The Tm is 59.2 °C in series [3] and 55.9 °C in [4]. Besides, in series [5], the solubility entry was “Insoluble”. In addition, in series [16], the Activity entry was “Toxic”. Also, in series [6], the inhibition entry is “Dose-dependent effect”.

With `[N-]=[N+]=Nc1ccc(-c2ccc(/C=C3/C(=O)N(c4ccc(Cl)c(C(=O)O)c4)N=C3C(F)(F)F)o2)cc1`, the IC50 in series [1] came to 7.03 µM; in series [2] it was 17.3 µM. For the same compound, the solubility entry in [18] is listed as “Insoluble”.

One may read the IC50 as the concentration that gives 50% inhibition.
